An excerpt weighted towards active compounds, which were near 1.8% of everything screened.
TLR4 MyD88 comp: inhibitors of TLR4-MyD88 association in cells, primary screen, cell-based, HeLa CL3-4, BLA complementation, FRET ratio; HeLa CL3-4 TLR4/MyD88 BLA complementation; inhibition, % at 8.4 µM; 200,000 compounds, 0.18% hits; in the data active = inhibition above about 25%;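 note: 0% = vehicle and 100% = reference inhibitor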
MC4R antag cAMP: MC4R antagonists of cAMP signaling, primary screen, cell-based, TR-FRET, antagonist arm of biased-ligand search; MC4R-expressing cells, MTII-stimulated cAMP, LANCE TR-FRET; inhibition, % at 6.5 µM; 360,000 compounds, 0.48% hits; AID 540295, 2011;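 active = inhibition above its plate's cutoff, the mean of tested wells on that plate plus 3 SD, cut at about 29% in these data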;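 note: 0% = Melanotan II alone and 100% = Melanotan II plus saturating MCL0020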
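System: U2OS cells stably expressing human melanocortin 4 receptor (MC4R). Reagent: Melanotan II challenge after compound preincubation. Doses: 6.5 µM. Times: 30-min compound, 1-h challenge, 1-h detection, room temperature. Measured by: TR-FRET with Eu-cAMP and labeled anti-cAMP, 671 nm. Replicates: singlicate.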
NOD2-RIPK2 inh: NOD2-RIPK2 binding disruptors in cells, primary screen, fluorescence, CHO cells, BLA complementation; Receptor-interacting serine/threonine-protein kinase 2 (Homo sapiens), O43353; CCF4 ratio; inhibition, % at 4.98 µM; 360,000 compounds, 0.38% hits; AID 624267, 2012; in the data active = inhibition above about 21%;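 note: 0% = vehicle only and 100% = reference blocker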
Target sequence (O43353 whole entry, looked up): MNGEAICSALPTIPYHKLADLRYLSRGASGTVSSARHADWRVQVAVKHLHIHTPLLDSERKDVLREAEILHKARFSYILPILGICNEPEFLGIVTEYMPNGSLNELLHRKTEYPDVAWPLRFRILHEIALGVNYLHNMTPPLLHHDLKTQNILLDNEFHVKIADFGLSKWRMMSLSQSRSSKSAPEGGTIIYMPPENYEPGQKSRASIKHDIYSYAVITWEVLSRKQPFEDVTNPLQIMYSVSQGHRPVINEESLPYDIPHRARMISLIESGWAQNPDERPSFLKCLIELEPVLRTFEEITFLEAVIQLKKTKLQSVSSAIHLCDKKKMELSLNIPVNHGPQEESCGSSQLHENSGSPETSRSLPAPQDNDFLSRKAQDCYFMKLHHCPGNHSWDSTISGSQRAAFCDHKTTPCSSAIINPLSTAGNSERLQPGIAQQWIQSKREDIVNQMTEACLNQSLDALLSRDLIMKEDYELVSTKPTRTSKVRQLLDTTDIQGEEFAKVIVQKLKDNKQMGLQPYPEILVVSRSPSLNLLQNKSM
MC4R barr agon: MC4R agonists recruiting beta-arrestin, primary screen, cell-based, luminescence, agonist arm of biased-ligand search; Melanocortin receptor 4 (Homo sapiens), P32245; U2OS MC4R beta-arrestin complementation; percent of melanotan II response, DMSO zero; activation, % at 8.9 µM; 360,000 compounds, 0.98% hits; AID 540308, 2011;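 active = activation above a per-plate cutoff, the mean activation of sample wells on that plate plus 3 SD, cut at about 8% in these data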
TLR9-MyD88 inh: inhibitors of TLR9-MyD88 association in cells, primary screen, cell-based, CHO, BLA complementation, fluorescence. Toll-like receptor 9 (Homo sapiens) + Myeloid differentiation primary response protein …. 340,000 compounds, 0.21% hits. CCF4 FRET ratio. inhibition, % at 4.98 µM;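 active = inhibition above the mean over all tested compounds plus 3 SD, cut at about 21% in these data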;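 note: 0% = DMSO only wells and 100% = clavulanate BLA inhibitor control wells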
Numbers without * were called inactive.

For O[C@H]1C[C@H](c2ccccc2)N(Cc2cccs2)C[C@@H]1n1cc(-c2ccc(F)cc2)nn1 the results were MC4R antag cAMP 18, NOD2-RIPK2 inh 5, MC4R barr agon -1 and TLR9-MyD88 inh 3.
Screening Cc1cccc(-c2nnc(-c3cccc4ccccc34)o2)c1 returned MC4R antag cAMP 2, NOD2-RIPK2 inh -20, MC4R barr agon 0 and TLR9-MyD88 inh 7.
`C=C(CN(C)C)C(=O)c1ccc2c(c1)OCO2` gave MC4R antag cAMP 31*, NOD2-RIPK2 inh 4, MC4R barr agon -3 and TLR9-MyD88 inh -1.
Cc1ccc(C)c(N(C)C(=O)c2cc3c(=O)[nH]c4ccc(C)cc4c3s2)c1 was read as MC4R antag cAMP -32, NOD2-RIPK2 inh 2, MC4R barr agon 9.1* and TLR9-MyD88 inh 2.
COc1ccc(C(c2c(O)ccc3ccccc23)N2CCOCC2)c(OC)c1 (centres undefined) was read as TLR4 MyD88 comp -6, MC4R antag cAMP 5, NOD2-RIPK2 inh 48*, MC4R barr agon -4 and TLR9-MyD88 inh 1.
Cc1ccc(NC(=O)c2ccc([N+](=O)[O-])o2)c(C)c1 was read as TLR4 MyD88 comp 10, MC4R antag cAMP 3, NOD2-RIPK2 inh -2, MC4R barr agon -1 and TLR9-MyD88 inh 8.
Screening CC(C)(C)OC(=O)C[C@@H]1C/C=C\C[C@@H](CC(=O)NCCO)C(=O)NC[C@@H](c2ccccc2)OC1=O returned MC4R antag cAMP -1, NOD2-RIPK2 inh -5, MC4R barr agon -1 and TLR9-MyD88 inh -6.
Screening CC(=O)C1CCC2C3CC=C4CC(SC(=N)N)CCC4(C)C3CCC12C (centres undefined) returned MC4R antag cAMP 7, NOD2-RIPK2 inh 7, MC4R barr agon 15* and TLR9-MyD88 inh 3.
For CC(O)(CS(=O)(=O)Cc1ccc(Cl)cc1)C(=O)Nc1cccc(C(F)(F)F)c1 (centres undefined) the results were TLR4 MyD88 comp 6, MC4R antag cAMP 11, NOD2-RIPK2 inh -13, MC4R barr agon 11* and TLR9-MyD88 inh 2.
For COC(=O)c1cc(CNC(=O)CCCSc2ccccc2)ccc1OC the results were MC4R antag cAMP 9, NOD2-RIPK2 inh 7, MC4R barr agon -1 and TLR9-MyD88 inh -1.
For CN(C(=O)c1ccc(NC(=O)Cc2ccc([N+](=O)[O-])cc2)cc1)C1CC1 the results were MC4R antag cAMP 10, NOD2-RIPK2 inh 5, MC4R barr agon -2 and TLR9-MyD88 inh -11.
COc1ccc(OC)c(NC(=O)c2c(NC(=O)CNCc3ccco3)sc3c2CCC3)c1 was read as TLR4 MyD88 comp 2, MC4R antag cAMP 16, NOD2-RIPK2 inh -5, MC4R barr agon 9.2* and TLR9-MyD88 inh 0.
For CCCc1ccc(O)c(N=Cc2cc(Br)cc(OCC)c2O)c1 the results were TLR4 MyD88 comp -14, MC4R antag cAMP 15, NOD2-RIPK2 inh -7, MC4R barr agon 12* and TLR9-MyD88 inh -1.
For O=C(Nc1cccnc1Cl)c1cc(-c2ccc(Br)cc2)on1 the results were MC4R antag cAMP -1, NOD2-RIPK2 inh 7, MC4R barr agon 1 and TLR9-MyD88 inh -8.
`COc1ccc(CC(=O)Nc2ccc(N3CCN(c4ccc(OC)cc4)CC3)c(C#N)c2)cc1` gave TLR4 MyD88 comp -12, MC4R antag cAMP 2, NOD2-RIPK2 inh -12, MC4R barr agon 8.6* and TLR9-MyD88 inh -12.
Screening Cc1ccc(Nc2nc(N)nc(CCl)n2)c(C)c1 returned MC4R antag cAMP 11, NOD2-RIPK2 inh -5, MC4R barr agon 15* and TLR9-MyD88 inh 0.
Screening c1ccc(-[n+]2nc(Nc3cccc4ccccc34)sc2-c2c3ccccc3cc3ccccc23)cc1 returned MC4R antag cAMP -3, NOD2-RIPK2 inh 51*, MC4R barr agon -1 and TLR9-MyD88 inh 44*.
For CC(C)[C@H](NS(=O)(=O)c1ccccc1)C(=O)OCC(=O)Nc1ccccc1Sc1ccccc1 the results were TLR4 MyD88 comp -16, MC4R antag cAMP 10, NOD2-RIPK2 inh -11, MC4R barr agon 2 and TLR9-MyD88 inh -2.

Screening data deposited in PubChem BioAssay by The Scripps Research Institute Molecular Screening Center.
